From ChEMBL document CHEMBL1129543, “Synthesis and evaluation of N-(phenylacetyl)trifluoromethanesulfonamides as anticonvulsant agents” (J Med Chem, 1996)

What was measured:
Mus musculus [1] = test: Anti-seizure activity was evaluated by Maximal electroshock seizure (MES) test at dose 300 mg/kg after 0.5 hours; ++ denotes antiseizure activity; type: functional, organism-based; parameters: dose 300 mg/kg
Procedure, shortened: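 Phase I screen in mice: ip injection at 30, 100, 300 and 600 mg/kg in 30% PEG 400 (0.01 mL/g). Test run 0.5 h and 4 h after dosing. 60-Hz AC, 50 mA, via corneal electrodes for 0.2 s. Protection means abolition of hind-leg tonic extension. Scored ++++ to + for activity at 30 to 600 mg/kg.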

Mus musculus [2] = test: Anti-seizure activity was evaluated by Neurologic toxicity (rotarod test) at dose 300 mg/kg after 0.5 hours; ++ denotes antiseizure activity; type: functional, organism-based; parameters: dose 300 mg/kg
Procedure, shortened: (§1)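 Phase I neurotoxicity in mice by rotorod ataxia test. Compound given ip at 30, 100, 300 or 600 mg/kg in 30% PEG 400, read 0.5 h and 4 h after. Scored ++++ to + for toxicity at 30 to 600 mg/kg; - means no toxicity.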

Mus musculus [3] = test: Anti-seizure activity was evaluated by Neurologic toxicity (rotarod test) at dose 600 mg/kg after 4.0 hours; + denotes neurotoxicity; type: functional, organism-based; parameters: dose 600 mg/kg; procedure, shortened: as §1
Mus musculus [4] = test: Anti-seizure activity was evaluated by Subcutaneous pentylenetetrazole seizure test at dose 300 mg/kg after 4.0 hours; ++ denotes antiseizure activity; type: functional, organism-based; parameters: dose 300 mg/kg
Procedure, shortened: (§2)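 Phase I screen in mice: ip dosing at 30, 100, 300 and 600 mg/kg in 30% PEG 400, read 0.5 h and 4 h after. Pentylenetetrazol given sc at CD97 (85 mg/kg). Protection means no clonic spasm of at least 5 s over 30 min. Scored ++++ to + for 30 to 600 mg/kg.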

Mus musculus [5] = test: (§3) Median effective dose was evaluated by Maximal electroshock seizure test through intraperitoneal administration; type: functional; details: ip
Procedure, shortened: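 Phase II in mice, ip dosing in 30% PEG 400. Groups of 6-12 mice per dose until at least three points fall in 10-90% protection.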

Mus musculus [6] = test: Median effective dose was evaluated by subcutaneous pentylenetetrazole seizure test through intraperitoneal administration; type: functional
Procedure, shortened: (§4)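 Phase II in mice, ip dosing in 30% PEG 400. Groups of 6-12 mice per dose until at least three points fall in 10-90% protection. […] MES: 50 mA, 0.2 s corneal. scMet: pentylenetetrazol 85 mg/kg sc.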

Mus musculus [7] = test: Median toxic dose was evaluated by […] through intraperitoneal administration; type: functional
Mus musculus [8] = organism: Mus musculus; test: Time to peak activity was evaluated by Maximal electroshock seizure test in hours; type: functional
Mus musculus [9] = organism: Mus musculus; test: Time to peak toxicity was evaluated by Maximal electroshock seizure test in hours; type: functional
Rattus norvegicus [10] = organism: Rattus norvegicus; test: Protective index (TD50/ED50) was determined against MES induced seizure in rat.; type: functional
Procedure, shortened: (§5)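 Oral dosing in 30% PEG 400: phase IV in mice (0.01 mL/g), phase VI in Sprague-Dawley rats (0.004 mL/g). ED50/TD50 found as in phase II, at the stated time of peak effect. MES current 50 mA in mice, 150 mA in rats. Toxicity by rotorod in mice; positional sense, gait and stance in rats. PI = TD50/ED50.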

Rattus norvegicus [11] = organism: Rattus norvegicus; test: Protective index (TD50/ED50) was determined against scMet induced seizure in rat.; type: functional; procedure, shortened: as §5
Mus musculus [12] = test: Inhibition of seizures induced in mice by a convulsant dose of up to 300 mg/kg; d= No protection; type: functional, organism-based; parameters: dose 300 mg/kg
Procedure, shortened: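 Convulsant (bicuculline, picrotoxin, strychnine or PTZ) given at CD97 as a 0.5% solution. Observed 30 min (45 min for picrotoxin). PI uses ip mouse TD50.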

Mus musculus [13] = test: Inhibition of picrotoxin-induced seizures in mice by ip administration up to 300 mg/kg (d=No protection); type: functional, organism-based; parameters: dose 300 mg/kg
Procedure, shortened: (§6)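 Phase V differentiation in mice: test drug given ip at time of peak therapeutic effect, then the CD₉₇ of each convulsant (picrotoxin, bicuculline, strychnine) given ip as a 0.5% solution; observation 30 min for bicuculline and strychnine, 45 min for picrotoxin. Drug in 30% PEG 400, 0.01 mL/g. ED₅₀ with 95% confidence intervals from ≥3 points in the 10-90% protection range, groups of 6-12 mice.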

Mus musculus [14] = test: Inhibition of seizures induced in mice by a convulsant dose of strychnine through ip administration; type: functional; procedure, shortened: as §6
Mus musculus [15] = organism: Mus musculus; test: Anti-seizure activity was evaluated by Neurologic toxicity (rotarod test) after 4.0 hours; - denotes no antiseizure activity; type: functional, organism-based; procedure, shortened: as §1
Mus musculus [16] = test: Anti-seizure activity was evaluated by Neurologic toxicity (rotarod test) at dose 600 mg/kg after 0.5 hours; + denotes neurotoxicity; type: functional, organism-based; parameters: dose 600 mg/kg; procedure, shortened: as §1
Mus musculus [17] = test: Anti-seizure activity was evaluated by Subcutaneous pentylenetetrazole seizure test at dose 600 mg/kg after 0.5 hours; + denotes neurotoxicity; type: functional, organism-based; parameters: dose 600 mg/kg; procedure, shortened: as §2
Mus musculus [18] = test: as §3; type: functional; details: ip; procedure, shortened: as §4; remark: listed apart in the source
Mus musculus [19] = test: Median Effective dose was evaluated by Maximal electroshock seizure (MES) test in mice by oral administration; type: functional
Mus musculus [20] = test: Median Effective dose was evaluated by Subcutaneous pentylenetetrazole seizure test in mice by oral administration; type: functional
Mus musculus [21] = organism: Mus musculus; test: Median hypnotic dose was evaluated by loss of righting reflex; type: functional
Mus musculus [22] = test: Median lethal dose was evaluated by mortality after 24 hr through ip injection administration; d= Hypnosis and death occurred; type: ADME, organism-based; details: in vivo
Procedure, shortened: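 Mice were dosed ip in 30% PEG 400. Mortality was scored 24 h after injection in groups of eight. The 24-h LD₅₀ was derived as for the ED₅₀/TD₅₀, with 95% confidence intervals.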

Mus musculus [23] = test: […] was evaluated by Neurologic toxicity (rotarod test) in mice by oral administration; type: functional
Procedure, shortened: as §5, with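 “in rats. PTZ sc 85 mg/kg in mice, 70 mg/kg in rats. Toxicity by” for “in rats. Toxicity by”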

Mus musculus [24] = test: Time to peak effect in mice was evaluated by Maximal electroshock seizure (MES) test in hours by oral administration; type: functional
Procedure, shortened: as §5, with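 “in rats. PTZ sc 85 mg/kg in mice, 70 mg/kg in rats. Toxicity by” for “in rats. Toxicity by”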

Mus musculus [25] = test: Time to peak effect in mice was evaluated by Neurologic toxicity (rotarod test) in hours by oral administration; type: functional
Procedure, shortened: as §5, with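 “in rats. PTZ sc 85 mg/kg in mice, 70 mg/kg in rats. Toxicity by” for “in rats. Toxicity by”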

Mus musculus [26] = test: Time to peak effect in mice was evaluated by Subcutaneous pentylenetetrazole seizure test in hours by oral administration; type: functional
Procedure, shortened: as §5, with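 “in rats. PTZ sc 85 mg/kg in mice, 70 mg/kg in rats. Toxicity by” for “in rats. Toxicity by”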

Rattus norvegicus [27] = test: Median Effective dose was evaluated by Maximal electroshock seizure (MES) test in Rats by oral administration; type: functional
Rattus norvegicus [28] = test: Median Effective dose was evaluated by Subcutaneous pentylenetetrazole seizure test in Rats by oral administration up to 40 mg/kg; b=no protection; type: functional, organism-based; parameters: dose 40 mg/kg
Procedure, shortened: as §5, with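 “in rats. PTZ sc 85 mg/kg in mice, 70 mg/kg in rats. Toxicity by” for “in rats. Toxicity by”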

Rattus norvegicus [29] = organism: Rattus norvegicus; test: Induction of p-nitroanisole-O-dimethylase enzyme was evaluated in units of nmol/min per mg liver of chronic treated rats; type: functional
Procedure, shortened: (§7)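 Rats (eight per group) given 6 mg/kg po daily, then kept on the same regimen 2 more days. Weights taken on day 7. On day 8 rats decapitated; livers perfused with 0.9% NaCl, weighed and homogenized in 0.25 M sucrose. Microsomal assays per Franklin and Estabrook. Values given as average and deviation.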

Rattus norvegicus [30] = organism: Rattus norvegicus; test: zInduction of NADPH cytochrome C reductase enzyme was evaluated in units of nmol/min per mg liver of chronic treated rats; type: functional; procedure, shortened: as §7
Rattus norvegicus [31] = test: […] was evaluated by Neurologic toxicity (rotarod test) in Rats by oral administration; type: functional
Rattus norvegicus [32] = test: Time to peak effect in Rats was evaluated by Maximal electroshock seizure (MES) test in hours by oral administration; type: functional
Procedure, shortened: as §5, with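 “in rats. PTZ sc 85 mg/kg in mice, 70 mg/kg in rats. Toxicity by” for “in rats. Toxicity by”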

Rattus norvegicus [33] = test: Time to peak effect in Rats was evaluated by Subcutaneous pentylenetetrazole seizure test in hours by oral administration; type: functional
Procedure, shortened: as §5, with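 “in rats. PTZ sc 85 mg/kg in mice, 70 mg/kg in rats. Toxicity by” for “in rats. Toxicity by”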

Rattus norvegicus [34] = organism: Rattus norvegicus; test: Total liver Protein up to 7th day was evaluated in mg/liver of chronic treated rats; type: functional; procedure, shortened: as §7
Rattus norvegicus [35] = test: The loss of righting reflex time was evaluated in acute control rats by hexobarbital injection at a hypnotic dose 100 mg/kg; type: functional
Procedure, shortened: (§8)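 Rats, eight per group, dosed po daily: vehicle for 4 days then 6 mg/kg on day 5 (acute), or 6 mg/kg daily for 5 days (chronic). Hexobarbital 100 mg/kg ip on day 6. Loss-of-righting-reflex time recorded to the nearest minute; group mean taken.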

Rattus norvegicus [36] = test: The loss of righting reflex time was evaluated in chronic treated rats by hexobarbital injection at a hypnotic dose 100 mg/kg; type: functional; procedure, shortened: as §8
Rattus norvegicus [37] = organism: Rattus norvegicus; test: Total body weight up to 7th day was evaluated in grams of chronic treated rats; type: functional; procedure, shortened: as §7
Rattus norvegicus [38] = test: Time to peak effect in Rats was evaluated by Neurologic toxicity (rotarod test) in hours by oral administration; type: functional
Rattus norvegicus [39] = organism: Rattus norvegicus; test: Induction of cytochrome P-450 enzyme was evaluated in units of nmol of enzyme/mg liver of chronic treated rats

SMILES: COc1ccc(CC(=O)NS(=O)(=O)C(F)(F)F)cc1
- Activity (Mus musculus [1]): Antiseizure activity
- Activity (Mus musculus [2]): Antiseizure activity
- Activity (Mus musculus [3]): Antiseizure activity
- Activity (Mus musculus [4]): Antiseizure activity
- ED50 (Mus musculus [5]): 33 mg/kg
- ED50 (Mus musculus [6]): 53 mg/kg
- TD50 (Mus musculus [7]): 557 mg/kg
- TPE (Mus musculus [8]): 2
- TPE (Mus musculus [9]): 0.5
- PI (Rattus norvegicus [10]): 17
- PI (Rattus norvegicus [11]): 10

SMILES: O=C(Cc1ccccc1)NS(=O)(=O)C(F)(F)F
- ED50 (Mus musculus [12]): No protection
- ED50 (Mus musculus [13]): No protection
- ED50 (Mus musculus [14]): 56 mg/kg
- Activity (Mus musculus [15]): No activity
- Activity (Mus musculus [16]): Antiseizure activity
- Activity (Mus musculus [17]): Antiseizure activity
- ED50 (Mus musculus [18]): 6.2 mg/kg
- ED50 (Mus musculus [6]): 10 mg/kg
- ED50 (Mus musculus [19]): 8.4 mg/kg
- ED50 (Mus musculus [20]): 60 mg/kg
- HD50 (Mus musculus [21]): 522 mg/kg
- LD50 (Mus musculus [22]): No protection
- TD50 (Mus musculus [23]): > 1000 mg/kg
- TD50 (Mus musculus [7]): 329 mg/kg
- TPE (Mus musculus [8]): 6
- TPE (Mus musculus [24]): 8 h
- TPE (Mus musculus [25]): 24 h
- TPE (Mus musculus [26]): 8 h
- TPE (Mus musculus [9]): 24
- ED50 (Rattus norvegicus [27]): 6.1 mg/kg
- ED50 (Rattus norvegicus [28]): No protection
- Induction (Rattus norvegicus [29]): 0.36
- Induction (Rattus norvegicus [30]): 109.9
- TD50 (Rattus norvegicus [31]): 40 mg/kg
- TPE (Rattus norvegicus [32]): 8 h
- TPE (Rattus norvegicus [33]): 8 h
- Protein (Rattus norvegicus [34]): 40.4
- Sleep time (Rattus norvegicus [35]): 33
- Sleep time (Rattus norvegicus [36]): 51
- PI (Rattus norvegicus [10]): 53
- PI (Rattus norvegicus [11]): 34
- Weight (Rattus norvegicus [37]): 128.8
- TPE (Rattus norvegicus [38]): 24 h
- Induction (Rattus norvegicus [39]): 0.41
